Experiment [1] has as its target Sigma 2 receptor. The experiment can be described thus: Inhibitory activity against opioid sigma 2 receptor in rat cerebral cortex using [3H]DTG (+300 nM (+)pentazocine) as radio ligand at pH 7.5 for 120 min at 22 degree C. The experiment is classed as tissue-based.
Experiment [2] has as its system MRC5. The experiment can be described thus: Cytotoxicity against a human diploid embryonic lung cell line (MRC-5 cells) using the colorimetric MTT assay. Format: functional. The essentials: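 MRC-5 human embryonic lung cells were exposed to the compounds, and viability was read by colorimetric MTT assay. The read-out is the CC50.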
On the technique in general: Tetrazolium assays rely on reduction of a dye to a coloured formazan, in cell work by metabolically active cells.

Experiment [3] has as its target Sigma non-opioid intracellular receptor 1 (Cavia porcellus) (UniProt Q60492). The experiment is described as follows: Selectivity index against opioid receptor sigma 1 versus cytotoxicity to that of inhibitory concentration.

As a reminder, the pIC50 is the IC50 on a negative log10 scale, so that one unit is a factor of ten. As a reminder, the CC50 is the concentration that lowers cell viability or growth by half.

pIC50: −log10 of the molar value.

Sequence of Sigma non-opioid intracellular receptor 1 (Cavia porcellus) (Q60492 whole entry, looked up): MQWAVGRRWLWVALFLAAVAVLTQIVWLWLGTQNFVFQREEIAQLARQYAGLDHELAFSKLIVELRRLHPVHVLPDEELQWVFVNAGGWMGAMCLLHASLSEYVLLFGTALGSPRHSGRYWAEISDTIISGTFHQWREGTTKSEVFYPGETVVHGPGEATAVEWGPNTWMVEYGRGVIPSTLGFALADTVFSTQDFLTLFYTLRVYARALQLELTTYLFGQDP

As for `O=C1[C@@H]2Cc3ccccc3CN2C(=O)N1CCN1CCCCC1`, the pIC50 in experiment [1] was less than 6.00. `CN(CCCCCN1C(=O)[C@@H]2Cc3ccccc3CN2C1=O)Cc1ccccc1` yielded a 50% cytotoxic concentration (CC50) in experiment [2] of 101000 nM. Besides, the IS in experiment [3] was found to be 20200. In addition, in experiment [1], the pIC50 is 7.09.

`CN(CCCN1C(=O)[C@@H]2Cc3ccccc3CN2C1=O)CCc1ccccc1`: in experiment [1], the pIC50 was 7.68. Turning to `CN(CCCN1C(=O)[C@@H]2Cc3ccccc3CN2C1=O)Cc1ccccc1`, the CC50 in experiment [2] came out at 196000 nM. The compound further gave a negative logarithm of the IC50 (pIC50) in experiment [1] of 6.30. In turn, `O=C1[C@@H]2Cc3ccccc3CN2C(=O)N1CCCNCc1ccccc1` gave a negative-log IC50 (pIC50) in experiment [1] of less than 6.00. Still for that read-out and setting: with `CN(CCCCCc1ccccc1)CCN1C(=O)[C@@H]2Cc3ccccc3CN2C1=O` the figure was less than 6.00. Take `O=C1[C@@H]2Cc3ccccc3CN2C(=O)N1CCCNCCCCc1ccccc1`: half-maximal cytotoxicity in experiment [2] (CC50) was put at 31000 nM. This compound came in with an IS in experiment [3] of 2950. Consider `CN(CCCCc1ccccc1)CCN1C(=O)[C@@H]2Cc3ccccc3CN2C1=O`, for which the negative-log IC50 (pIC50) in experiment [1] was 6.45.

The compound `CN(CCCc1ccccc1)CCN1C(=O)[C@@H]2Cc3ccccc3CN2C1=O` showed a cytotoxic concentration (CC50) in experiment [2] of 136000 nM. In experiment [3], this compound registered an IS of 10000. In experiment [2], `CN(CCCCN1C(=O)[C@@H]2Cc3ccccc3CN2C1=O)CCc1ccccc1` showed a half-maximal cytotoxic concentration (CC50) of 106000 nM. Also, in experiment [3], the IS was 10700. For `CN(CCCCN1C(=O)[C@@H]2Cc3ccccc3CN2C1=O)Cc1ccccc1`, in experiment [1], the negative-log IC50 (pIC50) was less than 7.00. In experiment [2], `CN(CCN1C(=O)[C@@H]2Cc3ccccc3CN2C1=O)Cc1ccccc1` came in with a cytotoxic concentration (CC50) of 107000 nM. In experiment [3], this compound had an IS of 23800. In addition, the pIC50 in experiment [1] was 6.01.

The values are drawn from ChEMBL document CHEMBL1140401, “Synthesis and pharmacological evaluation of Tic-hydantoin derivatives as selective sigma1 ligands. Part 2” (Bioorg Med Chem Lett, 2005).
